Experimental data published in ChEMBL document CHEMBL4028861, “Selective Nonsteroidal Glucocorticoid Receptor Modulators for the Inhaled Treatment of Pulmonary Diseases” (J Med Chem, 2017).
≈ marks a conversion by molar mass, not a printed value.

Experiments:
[1] = Solubility of the compound in phosphate buffer at pH 7.4 using liquid sample at 20 degreeC; assay type: physicochemical
In short: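 Solubility measured in 0.1 M phosphate buffer at pH 7.4 and 20 °C, starting from a 10 mM DMSO stock solution.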

[2] = Lipophilicity, log D of the compound by chromatography; assay type: physicochemical
[3] = Intrinsic clearance in human hepatocytes assessed per million cells; assay type: ADME, cell-based, Hepatocyte; settings: read-out: CLH
[4] = Solubility of the compound in phosphate buffer at pH 7.4 using solid sample at 23 degreeC; assay type: physicochemical
In short: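 Solubility measured in 0.1 M phosphate buffer at pH 7.4 and 23 °C, starting from crystalline solid.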

[5] = Thermodynamic solubility of the compound in human intestinal fluid; assay type: physicochemical; settings: read-out: Therm_solubility
[6] = Volume of distribution at steady state in Wistar Han rat at 1 umol/kg, iv administered as bolus dose by LC-MS/MS analysis; assay type: ADME, organism-based; settings: in vivo, read-out: Vdss
[7] = Terminal half life in Wistar Han rat 1 umol/kg, iv administered as bolus dose by LC-MS/MS analysis; assay type: ADME, organism-based; settings: in vivo, read-out: beta t1/2 (converted)
Lung [8] = experiment: Drug uptake in Wistar Han rat lung at 0.1 umol/kg, administered as dry powder inhalation after 24 hrs by LC-MS/MS analysis; assay type: ADME, tissue-based; settings: in vivo, inhaled_or_intranasal
[9] = AUC (0 to infinity) in Wistar Han rat lung at 0.1 umol/kg, administered as dry powder inhalation by LC-MS/MS analysis; assay type: ADME; set-up: dose 0.1 umol/kg, route respiratory (INHALATION), time infinity; settings: inhaled or intranasal
Lung [10] = experiment: Drug uptake in Wistar Han rat lung at 0.1 umol/kg, administered as dry powder inhalation after 4 hrs by LC-MS/MS analysis; assay type: ADME; settings: in vivo, inhaled_or_intranasal
[11] = Cmax in Wistar Han rat plasma at 0.1 umol/kg, administered as dry powder inhalation by LC-MS/MS analysis; assay type: ADME; set-up: dose 0.1 umol/kg, route respiratory (INHALATION); settings: inhaled or intranasal
[12] = Oral bioavailability in Wistar Han rat administered via gavage by LC-MS/MS analysis; assay type: ADME, organism-based; settings: in vivo
[13] = Mean residence time in Wistar Han rat lung at 0.1 umol/kg, administered as dry powder inhalation by LC-MS/MS analysis; assay type: ADME, tissue-based; settings: inhaled or intranasal
[14] = Apparent terminal half life in Wistar Han rat lung at 0.1 umol/kg, administered as dry powder inhalation by LC-MS/MS analysis; assay type: ADME; settings: inhaled or intranasal, read-out: betat1/2(app) (converted)
Rattus norvegicus = experiment: Toxicity in inhaled CRL:CD Sprague Dawley rat model of sephadex induced lung edema assessed as induction of thymic involution administered once per day for 3 days; settings: in vivo, inhaled_or_intranasal, 72 h
In short: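 Thymic involution scored in the same Sephadex-challenged rats dosed by inhalation, as a sensitive marker of systemic GR agonism.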

[15] = Intrinsic clearance in Wistar Han rat hepatocytes assessed per 10^6 cells; assay type: ADME, cell-based, Hepatocyte; settings: read-out: CLH
[16] = Clearance in Wistar Han rat at 1 umol/kg, iv administered as bolus dose by LC-MS/MS analysis; assay type: ADME, organism-based; settings: in vivo

Structure (SMILES) | solubility [1] [µM] | chromatographic logD [2] | hepatocyte CLint [3] [µL/min/1e6 cells] | solubility thermodynamic [4] [µM] | further results
C[C@H](NC(=O)C(C)(F)F)[C@H](Oc1ccc2c(cnn2-c2cccc(C(=O)NCc3cccnc3)c2)c1)c1ccc2c(c1)OCOC2 | < 0.1 | 3.6 | 21 | 0.02 (≈ 0.0126 µg/mL) | solubility thermodynamic [5]: 1.3 µM (≈ 0.816 µg/mL); Vd [6]: 0.81 L/kg; half-life [7]: 0.1 h; Drug uptake (Lung [8]): 8.6 %ID; AUC(0-inf) [9]: 190 µM·h; Drug uptake (Lung [10]): 41 %ID; Cmax [11]: 12 nM; bioavailability [12]: 0.3%; MRT [13]: 10 h; clearance [16]: 73 mL/min/kg; half-life [14]: 9 h; ED25 (Rattus norvegicus): 0.027 mg/kg; hepatocyte CLint [15]: 25 µL/min/1e6 cells
C[C@H](NC(=O)C(F)(F)F)[C@H](Oc1ccc2c(cnn2-c2ccc(F)cc2)c1)c1ccccc1 |  | 6.1 | < 2.1 |  | 
C[C@H](NC(=O)C(C)(F)F)[C@H](Oc1ccc2c(cnn2-c2ccc(F)cc2)c1)c1ccc2c(c1)COCO2 |  | 5.4 | 20 |  | 
C[C@H](NC(=O)C(C)(F)F)[C@H](Oc1ccc2c(cnn2-c2cccc(C(=O)N3CCC[C@H]3C(N)=O)c2)c1)c1ccccc1 | 85 (≈ 48.9 µg/mL) | 3.3 |  |  | 
C[C@H](NC(=O)C(F)(F)F)[C@H](Oc1ccc2c(cnn2-c2ccc(F)cc2)c1)c1cccc(OS(=O)(=O)O)c1 |  |  | < 2.7 |  | 
C[C@H](NC(=O)C(C)(F)F)[C@H](Oc1ccc2c(cnn2-c2ccc(F)cc2)c1)c1ccc2c(c1)OCC2 |  | 5.7 | 14 |  | 
C[C@H](NC(=O)C(C)(F)F)[C@H](Oc1ccc2c(cnn2-c2ccc(F)cc2)c1)c1ccc2c(c1)OCOC2 |  | 5.4 | 15 |  | 
C[C@H](NC(=O)C(C)(F)F)[C@H](Oc1ccc2c(cnn2-c2cccc(C(=O)N3CCC[C@@H]3C(N)=O)c2)c1)c1ccccc1 | 36 (≈ 20.7 µg/mL) | 3.3 | < 2.7 |  | 
C[C@H](NC(=O)C(F)(F)F)[C@H](Oc1ccc2c(cnn2-c2ccc(F)cc2)c1)c1cccc(O)c1 |  | 5 | 33 |  | 
CCCC1O[C@@H]2C[C@H]3[C@@H]4CCC5=CC(=O)C=C[C@]5(C)[C@H]4[C@@H](O)C[C@]3(C)[C@]2(C(=O)CO)O1 (stereo not given in full) [BUDESONIDE] |  | 3.4 | 20 |  | 
CCC(=O)O[C@]1(C(=O)SCF)[C@H](C)C[C@H]2[C@@H]3C[C@H](F)C4=CC(=O)C=C[C@]4(C)[C@@]3(F)[C@@H](O)C[C@@]21C [FLUTICASONE PROPIONATE] |  | 4.9 | 33 |  | solubility thermodynamic [5]: 0.62 µM (≈ 0.31 µg/mL); Vd [6]: 31 L/kg; half-life [7]: 3.3 h; Drug uptake (Lung [8]): 1.9 %ID; AUC(0-inf) [9]: 200 µM·h; Drug uptake (Lung [10]): 43 %ID; Cmax [11]: 24 nM; bioavailability [12]: < 0.1%; MRT [13]: 6.5 h; clearance [16]: 103 mL/min/kg; half-life [14]: 4.5 h; ED25 (Rattus norvegicus): 0.0039 mg/kg; hepatocyte CLint [15]: 28 µL/min/1e6 cells

Now from value to compound, other results behind:

solubility [1] [µM] | chromatographic logD [2] | hepatocyte CLint [3] [µL/min/1e6 cells] | solubility thermodynamic [4] [µM] | Structure (SMILES) | further results
0.01 (≈ 0.00655 µg/mL) | 3.6 | 23 | 0.68 (≈ 0.445 µg/mL) | C[C@H](NC(=O)C(C)(F)F)[C@H](Oc1ccc2c(cnn2-c2cccc(C(=O)N[C@H]3CCS(=O)(=O)C3)c2)c1)c1ccc2c(c1)OCCO2 | 
< 0.01 | 3.6 | 22 | < 0.1 | C[C@H](NC(=O)C(C)(F)F)[C@H](Oc1ccc2c(cnn2-c2cccc(C(=O)N[C@@H]3CCS(=O)(=O)C3)c2)c1)c1ccc2c(c1)OCCO2 | solubility thermodynamic [5]: 0.3 µM (≈ 0.196 µg/mL); Vd [6]: 2.8 L/kg; half-life [7]: 0.3 h; Drug uptake (Lung [8]): 91 %ID; AUC(0-inf) [9]: 5200 µM·h; Drug uptake (Lung [10]): 93 %ID; Cmax [11]: 4.9 nM; bioavailability [12]: < 0.1%; MRT [13]: 210 h; half-life [14]: 179 h; ED25 (Rattus norvegicus): > 0.13 mg/kg; hepatocyte CLint [15]: 31 µL/min/1e6 cells
1.3 (≈ 0.789 µg/mL) | 3.7 | 30 | 0.09 (≈ 0.0546 µg/mL) | C[C@H](NC(=O)C(C)(F)F)[C@H](Oc1ccc2c(cnn2-c2cccc(C(=O)N[C@H]3CCOC3)c2)c1)c1ccc2c(c1)OCCO2 | 
0.11 (≈ 0.0667 µg/mL) | 3.6 | 26 | 0.03 (≈ 0.0182 µg/mL) | C[C@H](NC(=O)C(C)(F)F)[C@H](Oc1ccc2c(cnn2-c2cccc(C(=O)N[C@H]3CCOC3)c2)c1)c1ccc2c(c1)OCOC2 | 
< 0.1 | 3.7 | 21 | 0.23 (≈ 0.144 µg/mL) | C[C@H](NC(=O)C(C)(F)F)[C@H](Oc1ccc2c(cnn2-c2cccc(C(=O)NCc3cccnc3)c2)c1)c1ccc2c(c1)OCCO2 | solubility thermodynamic [5]: 2.1 µM (≈ 1.32 µg/mL); Vd [6]: 0.97 L/kg; half-life [7]: 0.2 h; Drug uptake (Lung [8]): 0.18 %ID; AUC(0-inf) [9]: 26 µM·h; Drug uptake (Lung [10]): 4.1 %ID; Cmax [11]: 21 nM; bioavailability [12]: 0.16%; MRT [13]: 2.6 h; clearance [16]: 68 mL/min/kg; half-life [14]: 4.9 h; ED25 (Rattus norvegicus): 0.012 mg/kg; hepatocyte CLint [15]: 25 µL/min/1e6 cells
0.16 (≈ 0.0993 µg/mL) | 3.6 | 17 | 0.22 (≈ 0.137 µg/mL) | C[C@H](NC(=O)C(C)(F)F)[C@H](Oc1ccc2c(cnn2-c2cccc(C(=O)N[C@@H]3CCOC3=O)c2)c1)c1ccc2c(c1)OCCO2 | 
2 (≈ 1.13 µg/mL) | 3.9 |  | 0.12 (≈ 0.0675 µg/mL) | C[C@H](NC(=O)C(C)(F)F)[C@H](Oc1ccc2c(cnn2-c2cccc(C(=O)N[C@@H]3CCOC3=O)c2)c1)c1ccccc1 | 
 | 5.7 |  |  | C[C@H](NC(=O)C(F)(F)F)[C@H](Oc1ccc2c(cnn2-c2ccc(F)cc2)c1)c1ccc2c(c1)OCCO2 | 
47 (≈ 29.8 µg/mL) | 2.9 | 11 |  | C[C@H](NC(=O)C(C)(F)F)[C@H](Oc1ccc2c(cnn2-c2cccc(C(=O)N3CCC[C@@H]3C(N)=O)c2)c1)c1ccc2c(c1)OCCO2 | 
1 (≈ 0.597 µg/mL) | 3.8 | < 2.7 | 0.34 (≈ 0.203 µg/mL) | C[C@H](NC(=O)C(C)(F)F)[C@H](Oc1ccc2c(cnn2-c2cccc(C(=O)NC3CCS(=O)(=O)C3)c2)c1)c1ccccc1 (stereo not given in full) | 
19 (≈ 12 µg/mL) | 2.9 | 9.7 |  | C[C@H](NC(=O)C(C)(F)F)[C@H](Oc1ccc2c(cnn2-c2cccc(C(=O)N3CCC[C@@H]3C(N)=O)c2)c1)c1ccc2c(c1)OCOC2 | 
< 0.1 | 3.7 | 29 | 0.02 (≈ 0.0121 µg/mL) | C[C@H](NC(=O)C(C)(F)F)[C@H](Oc1ccc2c(cnn2-c2cccc(C(=O)N[C@@H]3CCOC3)c2)c1)c1ccc2c(c1)OCCO2 [VELSECORAT] | solubility thermodynamic [5]: 0.6 µM (≈ 0.364 µg/mL); Vd [6]: 0.16 L/kg; half-life [7]: 0.1 h; Drug uptake (Lung [8]): 32 %ID; AUC(0-inf) [9]: 740 µM·h; Drug uptake (Lung [10]): 73 %ID; Cmax [11]: 7.4 nM; bioavailability [12]: < 0.1%; MRT [13]: 23 h; clearance [16]: 30 mL/min/kg; half-life [14]: 17 h; ED25 (Rattus norvegicus): 0.04 mg/kg; hepatocyte CLint [15]: 34 µL/min/1e6 cells
